# Measurements reported in ChEMBL document CHEMBL3871269, “Conjugates of podophyllotoxin and norcantharidin as dual inhibitors of topoisomeraseⅡ and protein phosphatase 2A” (Eur J Med Chem, 2016).
# Assay: Cytotoxicity against human A549 cells measured after 48 hrs by MTT assay
# Format: functional, cell-based
# Conditions: A549, 48 h
# In short: (§1)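 MTT growth assay; cells seeded at 5×10³/well in RPMI1640 with 10% heat-inactivated FBS, attached 4–6 h, then exposed to five concentrations (0.01–100 μM, compounds dissolved in saline) for 48 h at 37 °C, 5% CO₂. MTT added for 4 h, formazan dissolved in DMSO, absorbance read at 490 nm. IC50 taken from log plot of percent of control versus concentration; means ± SD of triplicate experiments.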
row,Structure (SMILES),IC50 [µM]
1,COc1cc([C@@H]2c3cc4c(cc3[C@@H](NC(=O)[C@H](C)N3C(=O)C5C6CCC(O6)C5C3=O)[C@H]3COC(=O)[C@H]23)OCO4)cc(OC)c1O (stereo partly specified),44.5
2,COc1cc([C@@H]2c3cc4c(cc3[C@@H](NC(=O)c3ccc(N5C(=O)C6C7CCC(O7)C6C5=O)cc3)[C@H]3COC(=O)[C@H]23)OCO4)cc(OC)c1O (stereo partly specified),3.42
3,COc1cc([C@@H]2c3cc4c(cc3[C@@H](NC(=O)[C@H](C(C)C)N3C(=O)C5C6CCC(O6)C5C3=O)[C@H]3COC(=O)[C@H]23)OCO4)cc(OC)c1O (stereo partly specified),6.73

# Assay: Cytotoxicity against human HepG2 cells measured after 48 hrs by MTT assay
# Format: functional, cell-based
# Conditions: HepG2, 48 h
# In short: as §1
row,Structure (SMILES),IC50 [µM]
1,COc1cc([C@@H]2c3cc4c(cc3[C@@H](NC(=O)[C@H](C)N3C(=O)C5C6CCC(O6)C5C3=O)[C@H]3COC(=O)[C@H]23)OCO4)cc(OC)c1O (stereo partly specified),13.7
2,COc1cc([C@@H]2c3cc4c(cc3[C@@H](NC(=O)c3ccc(N5C(=O)C6C7CCC(O7)C6C5=O)cc3)[C@H]3COC(=O)[C@H]23)OCO4)cc(OC)c1O (stereo partly specified),0.1
3,COc1cc([C@@H]2c3cc4c(cc3[C@@H](NC(=O)[C@H](C(C)C)N3C(=O)C5C6CCC(O6)C5C3=O)[C@H]3COC(=O)[C@H]23)OCO4)cc(OC)c1O (stereo partly specified),1.62

# Assay: Cytotoxicity against human HeLa cells measured after 48 hrs by MTT assay
# Format: functional, cell-based
# Conditions: not given
# In short: as §1
row,Structure (SMILES),IC50 [µM]
1,COc1cc([C@@H]2c3cc4c(cc3[C@@H](NC(=O)[C@H](C)N3C(=O)C5C6CCC(O6)C5C3=O)[C@H]3COC(=O)[C@H]23)OCO4)cc(OC)c1O (stereo partly specified),15.1
2,COc1cc([C@@H]2c3cc4c(cc3[C@@H](NC(=O)c3ccc(N5C(=O)C6C7CCC(O7)C6C5=O)cc3)[C@H]3COC(=O)[C@H]23)OCO4)cc(OC)c1O (stereo partly specified),2.61
3,COc1cc([C@@H]2c3cc4c(cc3[C@@H](NC(=O)[C@H](C(C)C)N3C(=O)C5C6CCC(O6)C5C3=O)[C@H]3COC(=O)[C@H]23)OCO4)cc(OC)c1O (stereo partly specified),8.3

# Assay: Cytotoxicity against human HCT8 cells measured after 48 hrs by MTT assay
# Format: functional, cell-based
# Conditions: HCT-8, 48 h
# In short: as §1
row,Structure (SMILES),IC50 [µM]
1,COc1cc([C@@H]2c3cc4c(cc3[C@@H](NC(=O)[C@H](C)N3C(=O)C5C6CCC(O6)C5C3=O)[C@H]3COC(=O)[C@H]23)OCO4)cc(OC)c1O (stereo partly specified),16.9
2,COc1cc([C@@H]2c3cc4c(cc3[C@@H](NC(=O)c3ccc(N5C(=O)C6C7CCC(O7)C6C5=O)cc3)[C@H]3COC(=O)[C@H]23)OCO4)cc(OC)c1O (stereo partly specified),3.12
3,COc1cc([C@@H]2c3cc4c(cc3[C@@H](NC(=O)[C@H](C(C)C)N3C(=O)C5C6CCC(O6)C5C3=O)[C@H]3COC(=O)[C@H]23)OCO4)cc(OC)c1O (stereo partly specified),7.81

# Assay: Cytotoxicity against human WI38 cells measured after 48 hrs by MTT assay
# Format: toxicity, cell-based, WI-38
# Conditions: not given
# In short: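 MTT growth inhibition in WI-38 lung fibroblasts. Cells seeded at 5×10³/well in RPMI1640 with 10% heat-inactivated FBS, attached 4–6 h, then exposed 48 h at 37 °C, 5% CO₂ to five concentrations (0.01–100 μM, saline-dissolved). MTT 4 h, DMSO solubilisation, A490. IC50 from log plot of percent control vs concentration; triplicate, mean ± SD.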
row,Structure (SMILES),IC50 at 48 h [µM]
1,COc1cc([C@@H]2c3cc4c(cc3[C@@H](NC(=O)[C@H](C)N3C(=O)C5C6CCC(O6)C5C3=O)[C@H]3COC(=O)[C@H]23)OCO4)cc(OC)c1O (stereo partly specified),35.6
2,COc1cc([C@@H]2c3cc4c(cc3[C@@H](NC(=O)c3ccc(N5C(=O)C6C7CCC(O7)C6C5=O)cc3)[C@H]3COC(=O)[C@H]23)OCO4)cc(OC)c1O (stereo partly specified),46.5
3,COc1cc([C@@H]2c3cc4c(cc3[C@@H](NC(=O)[C@H](C(C)C)N3C(=O)C5C6CCC(O6)C5C3=O)[C@H]3COC(=O)[C@H]23)OCO4)cc(OC)c1O (stereo partly specified),44.4

# Assay: Octanol-water partition coefficient, log P of the compound
# Format: physicochemical
# Conditions: read-out: logP
# In short: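 Partition coefficient P = compound concentration in 1-octanol / compound concentration in water.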
row,Structure (SMILES),logP
1,COc1cc([C@@H]2c3cc4c(cc3[C@@H](NC(=O)[C@H](C)N3C(=O)C5C6CCC(O6)C5C3=O)[C@H]3COC(=O)[C@H]23)OCO4)cc(OC)c1O (stereo partly specified),0.62
2,COc1cc([C@@H]2c3cc4c(cc3[C@@H](NC(=O)c3ccc(N5C(=O)C6C7CCC(O7)C6C5=O)cc3)[C@H]3COC(=O)[C@H]23)OCO4)cc(OC)c1O (stereo partly specified),2.06
3,COc1cc([C@@H]2c3cc4c(cc3[C@@H](NC(=O)[C@H](C(C)C)N3C(=O)C5C6CCC(O6)C5C3=O)[C@H]3COC(=O)[C@H]23)OCO4)cc(OC)c1O (stereo partly specified),1.48

# Assay: Inhibition of human RBC PP2A assessed as reduction in free phosphate ion release using Lys-Arg-pThr-Ile-Arg as substrate preincubated for 10 mins followed by substrate addition measured after 60 mins by malachite green method
# Conditions: not given
# In short: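 Purified PP2A (0.6 mU/well) preincubated with inhibitor 10 min at 37 °C. Reaction started with 200 μM Lys-Arg-pThr-Ile-Arg in 50 mM Tris-HCl pH 7.0, 100 μM CaCl₂; 60 min at room temperature. Released phosphate read by malachite green at 650 nm after 10 min; enzyme-plus-buffer blanks. IC50 from dose–response; mean of three independent experiments in duplicate.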
row,Structure (SMILES),IC50 [µM]
1,COc1cc([C@@H]2c3cc4c(cc3[C@@H](NC(=O)[C@H](C)N3C(=O)C5C6CCC(O6)C5C3=O)[C@H]3COC(=O)[C@H]23)OCO4)cc(OC)c1O (stereo partly specified),> 100
2,COc1cc([C@@H]2c3cc4c(cc3[C@@H](NC(=O)c3ccc(N5C(=O)C6C7CCC(O7)C6C5=O)cc3)[C@H]3COC(=O)[C@H]23)OCO4)cc(OC)c1O (stereo partly specified),3.63
3,COc1cc([C@@H]2c3cc4c(cc3[C@@H](NC(=O)[C@H](C(C)C)N3C(=O)C5C6CCC(O6)C5C3=O)[C@H]3COC(=O)[C@H]23)OCO4)cc(OC)c1O (stereo partly specified),1.12
